Source: PubChem BioAssay (Sanford-Burnham Center for Chemical Genomics)
SENP8 block-1 – SENP8 protease inhibition. Q96LD8. actives 1.2% (n = 330,000). purified SENP8, Z-RLRGG-aminoluciferin cleavage, luminescence. inhibition, % at 10 µM. AID 2540; in the data active = inhibition above about 50%
Target sequence (Q96LD8 whole entry, looked up): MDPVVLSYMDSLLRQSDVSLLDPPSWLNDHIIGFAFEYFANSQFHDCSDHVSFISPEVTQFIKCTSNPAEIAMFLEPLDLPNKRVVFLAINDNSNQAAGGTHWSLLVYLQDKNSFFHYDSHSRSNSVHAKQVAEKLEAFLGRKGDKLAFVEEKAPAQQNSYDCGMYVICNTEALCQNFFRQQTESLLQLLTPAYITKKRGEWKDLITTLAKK
SENP1 inh – SENP1 (human) catalytic domain inhibition; AID 624204; recombinant SENP1 catalytic domain, CyPet-SUMO1-YPet FRET cleavage; inhibition, % at 10 µM; actives 0.21% (n = 360,000); Q9P0U3;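 active = inhibition at least 30% at 10 µM, raw YFP signal under a set limit, fluorescence ratio 0.5 to 1.5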;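 note: 0% = enzyme with DMSO and 100% = no enzyme wells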
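system = hSENP1 catalytic domain, recombinant | reagent = SFCypet-SUMO1-SFYpet substrate at 25 nM | doses = one dose per compound, 10 µM, 0.5% DMSO | incubation = enzyme reaction for 50 min at room temperature, dark | measured by = FRET, CFP and YFP emission | controls = no-enzyme low, enzyme-DMSO high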
SENP6 inh – inhibitors of human SENP6 protease; actives 1.8% (n = 330,000); Recombinant SENP6 catalytic domain, aminoluciferin luminescence; Q9GZR1; inhibition, % at 10 µM;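 active = inhibition above about 50% at the single tested dose, limit read from the data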;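 note: plate controls were DMSO wells with enzyme for no effect and DMSO wells lacking enzyme for full effect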
SENP8 block-2 – blocks human SENP8 cleavage of Nedd8 substrate; Q96LD8; recombinant SENP8, Nedd8 substrate fluorescence; inhibition, % at 20 µM; actives 0.64% (n = 360,000); AID 602440; in the data active = inhibition mostly above about 40%, no sharp cut-off; inactive = mostly below about 27%
SENP7 inh – SENP7 protease inhibition. recombinant SENP7, Z-RLRGG-aminoluciferin luminescence, 40 min. inhibition, % at 5 µM. AID 434973. actives 1.5% (n = 330,000);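 active = inhibition above about 50% at the single test dose, limit read from the data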;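 note: plate controls were DMSO with enzyme for no effect and no enzyme buffer wells for full effect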
SENP8 confirm – human SENP8 inhibition, confirmed | AID 488912 | shares compounds with SENP7 inh | inhibition, % at 12.5 µM | actives 40% (n = 6,200) | Recombinant SENP8, Z-RLRGG-aminoluciferin luminescence, 60 min;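 active = mean inhibition across replicates above about 50%, limit read from the data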
SENP6 conf – human SENP6 inhibition, confirmed | shares compounds with SENP7 inh | recombinant SENP6, Z-RLRGG-aminoluciferin luminescence | inhibition, % at 12.5 µM | actives 58% (n = 6,200)
SENP7 confirm – confirmation of human SENP7 protease inhibitors. shares compounds with SENP7 inh. recombinant SENP7, Z-RLRGG-aminoluciferin luminescence, 40 min. inhibition, % at 12.5 µM. actives 69% (n = 6,200). AID 488917
Casp3 select – caspase-3 inhibition (SENP selectivity assay). shares compounds with SENP7 inh. purified caspase-3, Z-DEVD-aminoluciferin luminescence, 60 min. inhibition, % at 12.5 µM. actives 60% (n = 6,200). AID 488918;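 active = mean inhibition above about 50%, limit read from the data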;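 note: plate controls were enzyme with DMSO for no effect and wells without caspase-3 for full effect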
Target sequence (P42574 28-227 limits assumed): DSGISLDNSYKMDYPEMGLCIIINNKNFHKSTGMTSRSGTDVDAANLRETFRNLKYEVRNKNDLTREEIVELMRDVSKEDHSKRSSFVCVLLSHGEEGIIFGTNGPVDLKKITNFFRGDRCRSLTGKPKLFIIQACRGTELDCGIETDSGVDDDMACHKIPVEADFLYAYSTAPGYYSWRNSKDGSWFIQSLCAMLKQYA
Luc interf – luminescence interference (SENP counter-screen); AID 488919; actives 39% (n = 6,200); inhibition, % at 12.5 µM; shares compounds with SENP7 inh; Pre-incubated SENP8/Z-RLRGG-aminoluciferin, luciferase luminescence interference;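 active = mean inhibition above about 50% when retested at one dose, limit read from the data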;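 note: plate controls were DMSO wells with completed reaction for no effect and substrate without enzyme for full effect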
* = called active by the depositor; x = not tested or not shown. Only some compounds are listed: those with a hit (about 2.5% of all), similar ones and a draw of the others.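 Rule for the calls, unless noted: active = mean inhibition above about 50% in the one-dose retest (limit read from the data); inactive = the rest.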

SMILES	SENP8 block-1	SENP1 inh	SENP6 inh	SENP8 block-2	SENP7 inh	SENP8 confirm	SENP6 conf	SENP7 confirm	Casp3 select	Luc interf
COc1cc(/C=N/O)ccc1OCc1ccc(Cl)cc1	43	x	75*	x	59*	64*	64*	86*	42	68*
Cc1cc(Nc2ccc(F)cc2)c2ccccc2n1	x	-4	x	-64	x	x	x	x	x	x
COC(=O)/C=C1\S/C(=N/N=C/c2ccccc2)NC1=O	-9	3	5	17	-4	x	x	x	x	x
CC(C)C(=O)NCC(c1ccc2c(c1)OCO2)N1CCOCC1 (stereo not given)	13	1	5	6	-3	x	x	x	x	x
CN1CCN(Cc2c(C(=O)N/N=C/c3cccc(Br)c3)nnn2-c2nonc2N)CC1	-15	3	-8	15	-13	x	x	x	x	x
COc1cccc(C(c2c(C)[nH]n(-c3ccccc3)c2=O)c2c(C)[nH]n(-c3ccccc3)c2=O)c1O	11	-1	57*	54*	56*	13	34	12	3	4
COC(=O)CCCn1cc(CN2CC(N3CCCCC3)CS2(=O)=O)nn1 (stereo not given)	x	1	x	14	x	x	x	x	x	x
O=C(Nc1ccc(Cl)cn1)c1cccc(OCc2ccccc2)c1	-8	2	-10	13	-5	x	x	x	x	x
COC(=O)CCN(C(=O)c1cc(OC)c(OC)c(OC)c1)c1ccccn1	5	0	-21	8	0	x	x	x	x	x
O=C(NCCc1ccccc1)c1ccc2nc(-c3ccco3)c(-c3ccco3)nc2c1	15	-25	13	-295	2	x	x	x	x	x
COc1ccc(CN(C)C2c3ccccc3-c3ccccc32)cc1	-6	1	-19	12	0	x	x	x	x	x
Cc1ccc(S(=O)(=O)N(C)C[C@@H]2OCc3cnnn3CCCC(=O)N([C@H](C)CO)C[C@H]2C)cc1	x	1	x	9	x	x	x	x	x	x
COc1ccc(-c2nc(CSCC(=O)NCCCN3CCCC3=O)c(C)o2)cc1OC	2	1	13	-13	5	x	x	x	x	x
O=C(Nc1ccc(F)cc1)c1cc2ccccc2o1	76*	3	86*	19	86*	80*	82*	97*	86*	64*
COC(=O)c1c(NC(=O)c2ccccc2)sc(C(N)=O)c1C	4	-3	-9	-281	-6	x	x	x	x	x
Cc1ccc(C(=O)Nc2nc(-c3ccccn3)cs2)cc1S(=O)(=O)N1CCOCC1	8	-7	1	-33	7	x	x	x	x	x
c1ccc(-c2csc(NC3CCCCC3)n2)cc1	48	0	66*	6	4	83*	82*	95*	62*	67*
NC(Cc1ccccc1)C(=O)N1CCCCC1 (stereo not given)	-4	-1	-8	33	-10	x	x	x	x	x
Nc1ccc2nn(-c3ccc(F)cc3)nc2c1	84*	-25	88*	-435	57*	61*	76*	94*	72*	23
COc1cc(NC(=O)c2ccc3nsnc3c2)cc(OC)c1OC	-3	1	-9	18	-2	x	x	x	x	x
O=C(CNC(=O)c1ccccc1Cl)N/N=C/c1ccc([N+](=O)[O-])s1	9	-3	70*	28	13	18	37	1	2	-2
CCN(CC)CCNC(CC(=O)Nc1ccc(Cl)cc1Cl)C(=O)O (stereo not given)	-7	0	-31	26	13	x	x	x	x	x
Cc1nn(C(C)C(=O)Nc2ccc(Cl)cn2)c(C)c1[N+](=O)[O-] (stereo not given)	-5	1	-31	5	80*	-5	2	-2	-2	-1
O=C(c1ccccc1)c1cnc(Nc2ccccc2Cl)s1	49	-19	75*	-276	54*	73*	76*	87*	47	53*
O=C(NCCc1ccccc1)C1Cc2c(-c3ccccc3Oc3ccccc3)ccnc2O1 (stereo not given)	x	0	x	16	x	x	x	x	x	x
SMILES	SENP8 block-1	SENP1 inh	SENP6 inh	SENP8 block-2	SENP7 inh	SENP8 confirm	SENP6 conf	SENP7 confirm	Casp3 select	Luc interf
COc1cccc(C(=O)Nc2nnc(-c3ccccc3)s2)c1OC	57*	-1	79*	-214	55*	46	39	64*	61*	46
Cc1cccc(/C(N)=N/OC(=O)c2ccc(F)cc2)c1	96*	0	98*	11	99*	98*	98*	102*	98*	89*
Cc1cc(C(=O)Nc2ccc3c(c2)OCO3)cs1	50	0	64*	3	73*	70*	72*	93*	86*	75*
O=C(/C=C/c1ccc(O)c(O)c1)c1ccccc1O	97*	-15	14	20	97*	11	101*	103*	95*	99*
CC(/C=N/NC(=O)c1ccccc1F)=C\c1ccccc1	28	2	58*	2	43	48	41	70*	52*	54*
O=C(Nc1ccc2ccccc2c1)C(=O)C1C(=O)Nc2ccccc21 (stereo not given)	84*	x	92*	x	78*	73*	74*	89*	77*	8
COc1ccc(/C(C)=N/N2CCCCC2)c(O)c1	-3	0	-8	13	8	x	x	x	x	x
Cc1ccc(Nc2n[nH]c(C)c2[N+](=O)[O-])cc1C	42	2	58*	26	33	23	42	84*	53*	3
COc1ccc2c(c1)CC/C2=N\OC(=O)c1cccc(C)c1	72*	0	86*	-7	84*	-3	6	6	9	8
Cc1ccnc(Nc2nc(-c3ccc(O)c(O)c3)cs2)c1	12	1	3	14	-15	x	x	x	x	x
Cc1cc(C(=O)N/N=C/c2c(C)nn(-c3ccccc3)c2C)c(C)o1	35	0	50*	25	36	34	25	60*	55*	23
N/C(=N\OC(=O)Cc1ccccc1)c1cccc(Br)c1	3	1	1	14	5	x	x	x	x	x
Cc1ccc(/C=C2\SC(=S)N(CCCC(=O)Nc3cccnc3)C2=O)cc1	52*	0	58*	18	61*	0	1	2	11	15
COc1ccc(-c2cc(C(=O)Nc3cccc(Cl)c3)no2)cc1	18	0	15	8	78*	-21	-12	-4	11	-5
